# Assay results as given in ChEMBL document CHEMBL4130635, “2,4-Diaminoquinazolines as Dual Toll-like Receptor (TLR) 7/8 Modulators for the Treatment of Hepatitis B Virus” (J Med Chem, 2018).
# pIC50: −log10 of the molar value. Active and inactive are the calls of the source. The rule behind the calls is not given here.
# Experiments:
# [1] = Cmax in cynomolgus monkey plasma at 3 mg/kg, po by LC-MS analysis; type: ADME, organism-based, Macaca fascicularis; design: dose 3 mg/kg, route oral
# Summary of the method: (§1)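 Healthy cynomolgus monkeys received oral doses of 1, 3, 9 and 30 mg/kg, with a 2-week wash-out between doses. Systemic compound concentrations by LC−MS at 0.25, 0.5, 1, 2, 4, 8 and 24 h postdose.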
# [2] = Drug uptake in C57BL/6J mouse liver at 30 mg/kg, po by LC-MS analysis; type: ADME, organism-based; details: in vivo
# Summary of the method: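 Healthy C57BL/6 mice, groups of 15, given a single oral dose (0.3, 1, 3, 10 or 30 mg/kg) in 20% HP-β-CD. Blood drawn at 0.5 h. Three mice per group sacrificed at 0.5, 1, 2, 4 or 7 h, and compound in plasma and liver measured by LC−MS. Values rounded to whole numbers.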
# [3] = Solubility of the compound in FeSSIF; type: physicochemical
# Cynomolgus monkey [4] = assay: Effect on cytokine profile in cynomolgus monkey plasma assessed as IL-12P70 levels at 9 mg/kg, po after 24 hrs by Luminex assay (reference value: 2.17 pg/ml); type: functional, Macaca fascicularis
# Summary of the method: (§2)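 Healthy cynomolgus monkeys given single oral doses of 1, 3, 9 and 30 mg/kg, with a 2-week wash-out planned between doses. Systemic cytokine levels in plasma were sampled at 0.5, 1, 2, 4, 9 and 24 h postdose.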
# Cynomolgus monkey [5] = assay: Induction of IFNalpha levels in cynomolgus monkey plasma at 9 mg/kg, po after 24 hrs by ELISA; type: functional, Macaca fascicularis; summary of the method: as §2
# Cynomolgus monkey [6] = assay: Effect on cytokine profile in cynomolgus monkey plasma assessed as IL-12P70 levels at 3 mg/kg, po after 24 hrs by Luminex assay (reference value: 2.17 pg/ml); type: functional, organism-based; details: Macaca fascicularis; summary of the method: as §2
# Cynomolgus monkey [7] = assay: Induction of ISG response in cynomolgus monkey plasma assessed as upregulation of Oas1b mRNA expression at 9 mg/kg, po after 24 hrs by Fluidigm RT-qPCR analysis (reference value: 1); type: functional, Macaca fascicularis
# Summary of the method: (§3)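 Cynomolgus monkeys, single oral doses of 1, 3, 9 and 30 mg/kg with a planned 2-week wash-out between doses. Systemic ISG (ISG15, Mx1, OAS1) mRNA was measured by Fluidigm RT-qPCR at 1, 2, 4, 8 and 24 h postdose.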
# [8] = molecular target: T1, TLR7 and TLR8 (Homo sapiens) (UniProt Q9NYK1+Q9NR97); assay: Agonist activity at TLR7/8 in human PBMCs co-cultured with primary human hepatocytes infected with HBV genotype C for 12 days assessed as increase in IL-6 levels up to 5 uM measured after 42 days
# T1 sequence (Q9NR97 whole entry, looked up): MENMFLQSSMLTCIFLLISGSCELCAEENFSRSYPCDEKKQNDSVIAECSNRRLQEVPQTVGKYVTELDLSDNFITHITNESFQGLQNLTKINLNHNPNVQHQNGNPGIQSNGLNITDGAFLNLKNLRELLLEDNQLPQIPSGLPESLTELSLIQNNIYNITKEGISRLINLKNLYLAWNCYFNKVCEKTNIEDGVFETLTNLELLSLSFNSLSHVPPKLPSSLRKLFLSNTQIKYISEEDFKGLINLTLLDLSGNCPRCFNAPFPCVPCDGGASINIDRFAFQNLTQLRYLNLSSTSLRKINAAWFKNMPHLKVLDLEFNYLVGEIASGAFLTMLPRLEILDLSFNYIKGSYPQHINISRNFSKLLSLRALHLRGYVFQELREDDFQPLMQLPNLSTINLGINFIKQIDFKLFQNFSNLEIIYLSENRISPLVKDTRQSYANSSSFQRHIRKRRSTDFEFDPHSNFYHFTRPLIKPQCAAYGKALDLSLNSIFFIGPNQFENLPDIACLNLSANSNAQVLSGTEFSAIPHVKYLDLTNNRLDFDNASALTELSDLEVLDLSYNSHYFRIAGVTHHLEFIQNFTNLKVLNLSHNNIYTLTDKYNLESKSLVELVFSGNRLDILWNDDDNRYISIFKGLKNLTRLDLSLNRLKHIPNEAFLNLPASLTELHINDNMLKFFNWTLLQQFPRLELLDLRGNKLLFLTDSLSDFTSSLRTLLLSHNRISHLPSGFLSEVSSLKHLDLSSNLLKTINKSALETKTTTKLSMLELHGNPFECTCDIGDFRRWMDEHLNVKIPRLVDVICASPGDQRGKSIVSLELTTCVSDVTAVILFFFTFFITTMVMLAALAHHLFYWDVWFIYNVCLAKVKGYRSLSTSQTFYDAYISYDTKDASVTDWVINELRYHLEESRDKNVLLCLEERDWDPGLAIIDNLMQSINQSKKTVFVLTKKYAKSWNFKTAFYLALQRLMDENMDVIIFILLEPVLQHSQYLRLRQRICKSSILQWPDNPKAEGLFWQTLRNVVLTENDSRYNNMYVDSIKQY
# T1 sequence (Q9NYK1 whole entry, looked up): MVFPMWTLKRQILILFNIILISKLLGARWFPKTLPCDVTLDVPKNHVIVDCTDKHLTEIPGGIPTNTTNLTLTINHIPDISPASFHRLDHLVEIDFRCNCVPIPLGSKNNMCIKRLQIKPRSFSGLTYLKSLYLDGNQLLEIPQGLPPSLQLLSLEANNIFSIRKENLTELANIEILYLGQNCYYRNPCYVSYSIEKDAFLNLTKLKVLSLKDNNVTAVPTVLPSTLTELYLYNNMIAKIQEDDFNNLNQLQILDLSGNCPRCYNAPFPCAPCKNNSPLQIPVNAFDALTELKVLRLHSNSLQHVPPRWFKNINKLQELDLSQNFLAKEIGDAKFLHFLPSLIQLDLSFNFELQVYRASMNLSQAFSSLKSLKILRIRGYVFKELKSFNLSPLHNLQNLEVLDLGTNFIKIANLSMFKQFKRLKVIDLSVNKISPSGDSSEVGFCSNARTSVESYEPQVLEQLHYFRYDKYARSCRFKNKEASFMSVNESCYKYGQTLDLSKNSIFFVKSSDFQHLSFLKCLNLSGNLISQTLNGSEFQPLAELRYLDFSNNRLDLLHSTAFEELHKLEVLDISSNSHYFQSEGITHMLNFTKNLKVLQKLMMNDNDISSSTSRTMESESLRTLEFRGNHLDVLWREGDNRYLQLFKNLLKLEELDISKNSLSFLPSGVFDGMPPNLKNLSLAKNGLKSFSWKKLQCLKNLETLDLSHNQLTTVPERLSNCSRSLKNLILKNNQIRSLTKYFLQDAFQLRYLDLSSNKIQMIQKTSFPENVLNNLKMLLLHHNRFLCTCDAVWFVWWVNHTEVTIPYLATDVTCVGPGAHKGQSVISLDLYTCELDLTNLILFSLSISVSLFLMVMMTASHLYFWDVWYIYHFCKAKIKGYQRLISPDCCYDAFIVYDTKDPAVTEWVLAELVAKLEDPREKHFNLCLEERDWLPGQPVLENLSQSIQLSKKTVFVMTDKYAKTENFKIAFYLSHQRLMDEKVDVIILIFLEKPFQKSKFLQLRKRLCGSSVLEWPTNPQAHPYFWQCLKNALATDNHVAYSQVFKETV
# Liver [9] = assay: Effect on cytokine profile in C57BL/6J mouse liver assessed as IL-12p70 levels at 1 mg/kg, po by multiplex assay (reference value: 5 pg/g); type: functional, organism-based
# Summary of the method: (§4)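 Single oral gavage in 20% HP-β-CD to healthy C57BL/6 mice, groups of 15 at 0.3, 1, 3, 10 or 30 mg/kg. Three mice per group sacrificed at 0.5, 1, 2, 4 or 7 h. Plasma and liver cytokines by multiplex, maximum level reported, rounded to nearest multiple of 5.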
# [10] = Plasma concentration in C57BL/6J mouse at 30 mg/kg, po by LC-MS analysis; type: ADME, organism-based; details: in vivo
# Cynomolgus monkey [11] = assay: Anti-inflammatory activity in cynomolgus monkey plasma assessed as IL-10 levels at 3 mg/kg, po after 24 hrs by Luminex assay (reference value: 195 pg/ml); type: functional, Macaca fascicularis
# [12] = molecular target: T1, TLR7 and TLR8 (Homo sapiens); assay: Agonist activity at TLR7/8 in human PBMCs co-cultured with primary human hepatocytes infected with HBV genotype C for 12 days assessed as increase in fractalkine sCD40L levels up to 5 uM measured after 42 days
# Plasma [13] = assay: Proinflammatory activity in C57BL/6J mouse plasma assessed as CXCL-1 levels at 3 mg/kg, po by multiplex assay (reference value: 230 pg/ml); type: functional
# Cynomolgus monkey [14] = assay: Induction of ISG response in cynomolgus monkey plasma assessed as upregulation of Isg15 mRNA expression at 1 mg/kg, po after 24 hrs by Fluidigm RT-qPCR analysis (reference value: 1); type: functional, Macaca fascicularis; summary of the method: as §3
# Plasma [15] = assay: Upregulation of IP-10 mRNA expression levels in C57BL/6J mouse plasma at 3 mg/kg, po by RT-qPCR analysis (reference value: 1); type: functional
# Mus musculus = assay: Toxicity in C57BL/6J mouse at 30 mg/kg, po after 1 to 2 hrs […]; type: organism-based; details: in vivo
# Cynomolgus monkey [16] = assay: Effect on cytokine profile in cynomolgus monkey plasma assessed as IL-12P70 levels at 30 mg/kg, po after 24 hrs by Luminex assay (reference value: 2.17 pg/ml); type: functional, Macaca fascicularis; summary of the method: as §2
# Liver [17] = assay: Proinflammatory activity in C57BL/6J mouse liver assessed as IL-1beta levels at 3 mg/kg, po by multiplex assay; type: functional
# [18] = Protein binding in mouse plasma fraction at 5 uM after 4.5 hrs LC-MS/MS-based rapid equilibrium dialysis method; type: ADME, cell-free; details: read-out: PPB (converted)
# Liver [19] = assay: Proinflammatory activity in C57BL/6J mouse liver assessed as IL-1beta levels at 1 mg/kg, po by multiplex assay; type: functional
# Cynomolgus monkey [20] = assay: Induction of G-CSF in cynomolgus monkey plasma at 1 mg/kg, po after 24 hrs by Luminex assay (reference value: 85 pg/ml); type: functional, organism-based; details: Macaca fascicularis; summary of the method: as §2
# Plasma [21] = assay: Anti-inflammatory activity in C57BL/6J mouse plasma assessed as IL-10 levels at 30 mg/kg, po by multiplex assay (reference value: 120 pg/ml); type: functional; summary of the method: as §4
# [22] = Cmax in cynomolgus monkey plasma at 30 mg/kg, po by LC-MS analysis; type: ADME, organism-based, Macaca fascicularis; design: dose 30 mg/kg, route oral; summary of the method: as §1
# Cytochrome P450 2D6 = Cytochrome P450 2D6 (Homo sapiens, UniProt P10635); assay: Inhibition of CYP2D6 (unknown origin); type: ADME
# Sequence of Cytochrome P450 2D6 (P10635 whole entry): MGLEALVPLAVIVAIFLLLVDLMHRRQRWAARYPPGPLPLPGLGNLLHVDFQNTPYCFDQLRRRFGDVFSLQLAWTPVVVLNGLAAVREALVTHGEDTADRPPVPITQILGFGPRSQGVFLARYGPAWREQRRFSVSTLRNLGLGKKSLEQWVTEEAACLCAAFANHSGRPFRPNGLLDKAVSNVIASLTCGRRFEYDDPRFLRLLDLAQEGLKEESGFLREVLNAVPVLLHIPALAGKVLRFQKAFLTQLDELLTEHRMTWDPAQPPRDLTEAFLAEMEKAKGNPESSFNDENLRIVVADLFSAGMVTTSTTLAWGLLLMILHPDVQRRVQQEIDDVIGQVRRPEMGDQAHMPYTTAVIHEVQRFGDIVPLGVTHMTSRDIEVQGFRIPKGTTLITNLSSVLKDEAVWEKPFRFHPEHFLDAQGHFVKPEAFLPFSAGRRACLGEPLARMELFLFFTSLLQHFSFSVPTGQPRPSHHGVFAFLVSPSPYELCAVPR
# Liver [23] = assay: Proinflammatory activity in C57BL/6J mouse liver assessed as CXCL-1 levels at 30 mg/kg, po by multiplex assay (reference value: 25 pg/g); type: functional
# Liver [24] = assay: Induction of IFNalpha levels in C57BL/6J mouse liver at 3 mg/kg, po by ELISA (reference value: 30 pg/g); type: functional
# Cynomolgus monkey [25] = assay: Anti-inflammatory activity in cynomolgus monkey plasma assessed as IL-10 levels at 1 mg/kg, po after 24 hrs by Luminex assay (reference value: 195 pg/ml); type: functional, Macaca fascicularis
# Cynomolgus monkey [26] = assay: Activation of monocytes in cynomolgus monkey plasma assessed as upregulation of IL1Ra levels at 1 mg/kg, po after 24 hrs by Luminex assay (reference value: 320 pg/ml); type: functional, Macaca fascicularis
# Cynomolgus monkey [27] = assay: Plasma concentration in cynomolgus monkey at 9 mg/kg, po by LC-MS analysis; type: ADME, organism-based, Macaca fascicularis; details: in vivo
# Liver [28] = assay: Effect on cytokine profile in C57BL/6J mouse liver assessed as IL-12p70 levels at 10 mg/kg, po by multiplex assay (reference value: 5 pg/g); type: functional; summary of the method: as §4
# Liver [29] = assay: Proinflammatory activity in C57BL/6J mouse liver assessed as IL-1beta levels at 10 mg/kg, po by multiplex assay; type: functional
# [30] = molecular target: T1, TLR7 and TLR8 (Homo sapiens); assay: Agonist activity at TLR7/8 in human PBMCs co-cultured with primary human hepatocytes infected with HBV genotype C for 12 days assessed as increase in MCP1 levels up to 5 uM measured after 42 days
smiles,measurement,setting,value
CCC[C@@H](CCO)Nc1nc(N)nc2c(F)cccc12,Cmax,[1],142 ng/mL
same,Drug uptake,[2],462 ng/g
same,solubility,[3],> 4000 µg/mL
same,Activity,Cynomolgus monkey [4],3.8 pg/mL
same,Activity,Cynomolgus monkey [5],>51200 pg/mL
same,Activity,Cynomolgus monkey [6],Below limit of detection
same,fold change (FC),Cynomolgus monkey [7],260
same,Activity,[8],Active
same,Activity,Liver [9],Below limit of detection
same,Cp,[10],35.7 ng/mL
same,Activity,Cynomolgus monkey [11],1615 pg/mL
same,Activity,[12],Active
same,Activity,Plasma [13],>10000 pg/mL
same,fold change (FC),Cynomolgus monkey [14],145
same,fold change (FC),Plasma [15],2485
same,Activity,Mus musculus,Toxic
same,Activity,Cynomolgus monkey [16],10.1 pg/mL
same,Activity,Liver [17],22925 pg/g
same,"fraction unbound at 4.5 h, 5 µM",[18],0.4
same,Activity,Liver [19],16445 pg/g
same,Activity,Cynomolgus monkey [20],Below limit of detection
same,Activity,Plasma [21],5170 pg/mL
same,Cmax,[22],2070 ng/mL
same,pIC50,Cytochrome P450 2D6,5.24
same,Activity,Liver [23],>83333 pg/g
same,Activity,Liver [24],765 pg/g
same,Activity,Cynomolgus monkey [25],1275 pg/mL
same,Activity,Cynomolgus monkey [26],805 pg/mL
same,Cp,Cynomolgus monkey [27],200 ng/mL
same,Activity,Liver [28],790 pg/g
same,Activity,Liver [29],29525 pg/g
same,Activity,[30],Active
